Results published in ChEMBL document CHEMBL4350999, “Enhanced tumor retention of NTSR1-targeted agents by employing a hydrophilic cysteine cathepsin inhibitor” (Eur J Med Chem, 2019).
Activity calls are given as the source filed them. No cut-off for these calls is given here.

Key:
[1] = Drug uptake in SCID mouse xenografted with human HT-29 cells assessed as tumour retention using 177Lu labelled compound at 0.37 MBq/mouse, iv co-treated with D-lysine at 40 mg/kg measured at 24 hrs by gamma counter analysis; assay type: ADME, organism-based; conditions: in vivo
Summary of the method: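 Female SCID mice bearing s.c. flank HT-29 xenografts (5 × 10^6 cells in Matrigel, ~80 mm3). Given 10 μCi (0.37 MBq) 177Lu conjugate i.v. by tail vein; groups sacrificed at 4, 24, 72 h. Tissues weighed and gamma-counted as %ID/g, excretion as %ID; n = 5, mean ± SD. Blocking arms: colchicine 1 mg/kg i.p. beforehand, or D-lysine 40 mg/kg co-injected.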

[2] = Drug localization in endolysosomal compartment of human HT-29 cells assessed as co-localization efficiency at 5 uM incubated for 2 hrs and measured over 24 hrs using natEu labelled compound by lysotracker green staining based confocal microscopic analysis relative to control; assay type: ADME, subcellular; conditions: ht-29, 5 µM
Summary of the method: (§1)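 HT-29 cells (1.25 × 10^5/well) loaded with natEu conjugate (5 μM), washed, then chased in fresh medium up to 24 h. Lysotracker Green (100 nM) applied 2 h before each read; cells fixed and imaged confocally at 405/488 nm. Per-cell mean fluorescence and Lysotracker co-localization quantified.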

[3] = Drug retention in kidney lysates of mouse xenografted with human HT-29 cells assessed as macromolecule associated radioactivity at 29.6 MBq co-treated with D-lysine measured after 72 hrs using 177Lu labelled compound by gamma conter analysis relative to control; assay type: ADME, tissue-based; conditions: in vivo
[4] = Drug uptake in kidney of SCID mouse xenografted with human HT-29 cells using 177Lu labelled compound at 0.37 MBq/mouse, iv co-treated with D-lysine at 40 mg/kg measured at 24 hrs by gamma counter analysis; assay type: ADME, organism-based; conditions: in vivo
Summary of the method: (§2)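 Female SCID mice bore s.c. HT-29 xenografts (5 × 10^6 cells in Matrigel, about 80 mm3). D-lysine 40 mg/kg was co-injected i.v. with 10 μCi (0.37 MBq) of purified 177Lu-conjugate. Tissues were harvested at 24 h, weighed and gamma-counted, reported as %ID/g; mean ± SD, n = 5.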

[5] = Drug uptake in muscle of SCID mouse xenografted with human HT-29 cells pretreated for 1 hr with colchicine at 1 mg/kg, ip followed by 177Lu labelled compound at 0.37 MBq/mouse, iv measured at 24 hrs by gamma counter analysis; assay type: ADME, organism-based, Muscle tissue; conditions: in vivo
Summary of the method: (§3)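 HT-29 flank xenografts in female SCID mice (5 × 10^6 cells in Matrigel, about 80 mm3). Colchicine 1 mg/kg was given i.p. before a tail-vein injection of 10 μCi (0.37 MBq) of purified 177Lu-conjugate. Tissues were taken at 24 h, weighed and gamma-counted as %ID/g; mean ± SD, n = 5.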

Cathepsin B [6] = molecular target: T1, Cathepsin B (Homo sapiens, UniProt P07858); test: Inhibition of human liver cathepsin B assessed as inhibition constant using Z-Arg-Arg-AMC as substrate measured every 5 mins for 1 hr by fluorescence assay
Procathepsin L = Procathepsin L (Homo sapiens, UniProt P07711); test: Binding affinity to cathepsin L in human HT-29 cells assessed as intracellular adduct formation at 0.74 MBq incubated for 4 hrs and measured after 24 hrs in presence of DOTA-beta-ala-[N-alpha-Me8, Dmt11, Tle12] NT6-13 using 177Lu labelled compound by SDS-PAGE analysis; assay type: cell-based; design: dose or concentration left out as unconfirmed
Summary of the method: (§4)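 HT-29 cells (1 × 10^6/well) incubated 4 h at 37 °C with 177Lu conjugate (20 μCi, 0.74 MBq) in 1 mL medium, with or without E-64 (10 μM) or NTSR1 peptide N1 (20 μM). Cells washed and refed; at set times cells pooled, RIPA-lysed with protease inhibitor. Lysates heated 85 °C 2 min, run on 16% tris-glycine SDS-PAGE, and phosphor autoradiography taken after 72 h exposure.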

[7] = Drug uptake in large intestine of SCID mouse xenografted with human HT-29 cells pretreated for 1 hr with colchicine at 1 mg/kg, ip followed by 177Lu labelled compound at 0.37 MBq/mouse, iv measured at 24 hrs by gamma counter analysis; assay type: ADME, organism-based; conditions: in vivo; summary of the method: as §3
[8] = Drug uptake in liver of SCID mouse xenografted with human HT-29 cells using 177Lu labelled compound at 0.37 MBq/mouse, iv co-treated with D-lysine at 40 mg/kg measured at 24 hrs by gamma counter analysis; assay type: ADME, organism-based; conditions: in vivo; summary of the method: as §2
Cathepsin B [9] = molecular target: T1, Cathepsin B; test: Binding affinity to human liver cathepsin B assessed as protein-conjugate adduct formation at 0.74 MBq incubated for 30 mins in presence of DOTA-beta-ala-[N-alpha-Me8, Dmt11, Tle12] NT6-13 using 177Lu labelled compound by SDS-PAGE analysis; conditions: 0.74 M
Summary of the method: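 Purified human liver CatB or CatL (3 nM) in 50 mM sodium acetate/1 mM EDTA pH 5.0 incubated 30 min with 177Lu conjugate (500,000 cpm) in Tris/MgCl2/DTT buffer pH 5.5, alone or with E-64 (10 μM) or N1 (20 μM). Mixtures heated 85 °C 2 min, run on 16% tris-glycine gel at 110 V for 90 min, and read by phosphor autoradiography.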

[10] = Drug retention in liver lysates of mouse xenografted with human HT-29 cells assessed as macromolecule associated radioactivity at 29.6 MBq co-treated with D-lysine measured after 72 hrs using 177Lu labelled compound by gamma counter analysis relative to control; assay type: ADME, tissue-based; conditions: in vivo
Cathepsin B [11] = molecular target: T1, Cathepsin B; test: Binding affinity to cathepsin B in human HT-29 cells assessed as intracellular adduct formation at 0.74 MBq incubated for 4 hrs in presence of E-64 using 177Lu labelled compound by SDS-PAGE analysis; assay type: cell-based; design: dose or concentration left out as unconfirmed; summary of the method: as §4
[12] = Drug uptake in bone of SCID mouse xenografted with human HT-29 cells using 177Lu labelled compound at 0.37 MBq/mouse, iv co-treated with D-lysine at 40 mg/kg measured at 24 hrs by gamma counter analysis; assay type: ADME, organism-based, Bone element; conditions: in vivo; summary of the method: as §2
Cathepsin B [13] = molecular target: T1, Cathepsin B; test: Binding affinity to cathepsin B in human HT-29 cells assessed as intracellular adduct formation at 0.74 MBq incubated for 4 hrs in presence of DOTA-beta-ala-[N-alpha-Me8, Dmt11, Tle12] NT6-13 using 177Lu labelled compound by SDS-PAGE analysis; assay type: cell-based; design: dose or concentration left out as unconfirmed; summary of the method: as §4
[14] = Drug uptake in lung of SCID mouse xenografted with human HT-29 cells using 177Lu labelled compound at 0.37 MBq/mouse, iv co-treated with D-lysine at 40 mg/kg measured at 24 hrs by gamma counter analysis; assay type: ADME, organism-based; conditions: in vivo; summary of the method: as §2
[15] = Drug retention in human HT-29 cells assessed as increase in mean fluorescence intensity at 5 uM incubated for 2 hrs and measured at 2 to 4 hrs using natEu labelled compound by lysotracker green staining based confocal microscopic analysis; assay type: ADME, cell-based; conditions: ht-29, 2 h; summary of the method: as §1
[16] = Drug retention in liver lysates of mouse xenografted with human HT-29 cells assessed as macromolecule associated radioactivity at 29.6 MBq measured after 72 hrs using 177Lu labelled compound by gamma counter analysis relative to control; assay type: ADME, tissue-based; conditions: in vivo
Summary of the method: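 HT-29 xenograft mice given 800 μCi (29.6 MBq) 177Lu conjugate i.v. and killed at 72 h. Tumor, liver and kidney homogenized in RIPA with protease inhibitor and supernatants run on SDS-PAGE autoradiography. Other supernatant aliquots filtered through 10 kDa MWCO devices to give the % macromolecule-associated radioactivity; n = 3.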

Procathepsin L, sequence (P07711 114-333 limits assumed): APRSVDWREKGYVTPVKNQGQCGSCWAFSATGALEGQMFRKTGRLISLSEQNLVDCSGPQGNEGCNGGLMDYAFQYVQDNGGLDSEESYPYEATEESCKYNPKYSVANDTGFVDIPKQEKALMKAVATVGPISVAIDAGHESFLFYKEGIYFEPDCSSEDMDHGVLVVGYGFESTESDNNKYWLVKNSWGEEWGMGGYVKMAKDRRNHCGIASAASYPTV

- Drug uptake [1]: 6 % ID/g
- Drug uptake [2]: 60%
- Drug uptake [3]: 80%
- Drug uptake [4]: 34 % ID/g
- Drug uptake [5]: 0.06 % ID/g
- Ki (Cathepsin B [6]): 0.11 µM
- Activity (Procathepsin L): inactive
- Drug uptake [7]: 0.67 % ID/g
- Drug uptake [8]: 0.65 % ID/g
- Activity (Cathepsin B [9]): Active
- Drug uptake [10]: 80%
- Activity (Cathepsin B [11]): Active
- Drug uptake [12]: 0.6 % ID/g
- Activity (Cathepsin B [13]): inactive
- Drug uptake [14]: 0.41 % ID/g
- Drug uptake [15]: Not Active
- Drug uptake [16]: 80%
Structure (SMILES): Cc1cc(O)cc(C)c1C[C@H](NC(=O)[C@@H]1CCCN1C(=O)[C@H](CCCNC(=N)N)NC(=O)[C@H](CCCNC(=N)N)N(C)C(=O)[C@@H]1CCCN1C(=O)[C@H](CCCCN)NC(=O)[C@@H](CO)NC(=O)[C@@H](CO)NC(=O)[C@@H](CO)NC(=O)[C@H](Cc1cn(CCNC(=O)[C@H](CCCNC(=N)N)NC(=O)[C@H](CC(C)C)NC(=O)C2OC2C(=O)O)nn1)NC(=O)CN1CCN(CC(=O)O)CCN(CC(=O)O)CCN(CC(=O)O)CC1)C(=O)N[C@H](C(=O)N[C@@H](CC(C)C)C(=O)O)C(C)(C)C (some centres not stated)
